ChEMBL document CHEMBL1811821, “Cystic fibrosis: a new target for 4-Imidazo[2,1-b]thiazole-1,4-dihydropyridines” (J Med Chem, 2011)
The source made the active and inactive calls. The rule behind the calls is not given here.

Key:
[1] = test system: Cystic fibrosis transmembrane conductance regulator (Homo sapiens), P13569 [F508del]; assay: Activity at CFTR F508 deletion mutant expressed in forskolin-stimulated FRT cells assessed as maximal increase in iodine influx measured as YFP quenching rate up to 20 uM after 24 hrs by fluorescence assay; assay type: cell-based
Sequence of Cystic fibrosis transmembrane conductance regulator (Homo sapiens), P13569 [F508del] (P13569 as listed by the source): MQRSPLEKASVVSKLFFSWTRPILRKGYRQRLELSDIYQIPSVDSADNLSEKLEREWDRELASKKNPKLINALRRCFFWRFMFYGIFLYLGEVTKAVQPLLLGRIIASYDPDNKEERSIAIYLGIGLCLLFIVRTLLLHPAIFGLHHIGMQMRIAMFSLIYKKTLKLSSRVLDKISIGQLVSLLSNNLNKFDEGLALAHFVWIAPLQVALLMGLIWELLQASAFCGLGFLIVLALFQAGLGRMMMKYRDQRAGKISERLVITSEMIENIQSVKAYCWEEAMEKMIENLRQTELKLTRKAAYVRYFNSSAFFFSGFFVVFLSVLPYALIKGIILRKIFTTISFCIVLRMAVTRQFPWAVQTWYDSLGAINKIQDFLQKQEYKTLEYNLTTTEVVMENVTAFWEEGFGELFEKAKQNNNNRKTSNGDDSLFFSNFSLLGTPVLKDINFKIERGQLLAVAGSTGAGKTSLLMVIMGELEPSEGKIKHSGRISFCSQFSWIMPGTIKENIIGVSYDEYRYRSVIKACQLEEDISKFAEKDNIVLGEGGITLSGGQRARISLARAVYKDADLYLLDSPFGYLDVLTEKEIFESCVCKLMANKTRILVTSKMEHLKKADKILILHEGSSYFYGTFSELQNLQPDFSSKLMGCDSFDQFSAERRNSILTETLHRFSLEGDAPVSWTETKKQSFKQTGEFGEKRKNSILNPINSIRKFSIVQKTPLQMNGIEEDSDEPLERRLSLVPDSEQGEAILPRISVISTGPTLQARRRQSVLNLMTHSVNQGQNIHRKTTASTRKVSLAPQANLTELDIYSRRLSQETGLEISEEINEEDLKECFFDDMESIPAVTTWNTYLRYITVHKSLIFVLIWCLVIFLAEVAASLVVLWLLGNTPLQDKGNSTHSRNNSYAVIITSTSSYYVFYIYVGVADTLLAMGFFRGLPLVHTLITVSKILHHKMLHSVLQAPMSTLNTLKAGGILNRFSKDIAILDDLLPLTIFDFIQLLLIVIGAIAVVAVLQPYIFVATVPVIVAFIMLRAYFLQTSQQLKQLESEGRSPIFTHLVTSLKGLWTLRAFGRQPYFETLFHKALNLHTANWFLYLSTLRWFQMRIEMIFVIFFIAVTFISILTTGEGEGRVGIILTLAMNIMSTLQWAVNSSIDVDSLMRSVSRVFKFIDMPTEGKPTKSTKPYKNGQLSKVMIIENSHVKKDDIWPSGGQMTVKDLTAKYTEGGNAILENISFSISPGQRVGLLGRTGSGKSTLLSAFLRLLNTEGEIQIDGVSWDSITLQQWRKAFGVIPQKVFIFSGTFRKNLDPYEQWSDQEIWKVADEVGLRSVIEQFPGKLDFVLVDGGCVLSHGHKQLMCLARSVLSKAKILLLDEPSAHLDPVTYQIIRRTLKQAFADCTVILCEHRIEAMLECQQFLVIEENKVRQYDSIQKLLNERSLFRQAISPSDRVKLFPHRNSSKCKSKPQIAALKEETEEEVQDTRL
How it was run: (§1)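 ΔF508-CFTR and halide-sensitive YFP coexpressed in FRT cells, held at 27 °C for 24 h for rescue, then stimulated 30–40 min with 20 μM forskolin with or without compound at 0.2, 2 and 20 μM. Fluorescence read before and after I– addition (100 mM final). Normalized decay fitted exponentially for maximal quenching rate; dose–response fitted with Hill equation for potency and maximal effect. Three independent determinations.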

[2] = test system: Cystic fibrosis transmembrane conductance regulator (Homo sapiens), P13569 [F508del]; assay: Activity at CFTR F508 deletion mutant expressed in forskolin-stimulated FRT cells assessed as maximal increase in iodine influx measured as YFP quenching rate at 0.2 uM after 24 hrs by fluorescence assay; assay type: cell-based; how it was run: as §1
[3] = Negative ionotropic activity in potassium depolarized guinea pig longitudinal smooth muscle assessed as inhibition of calcium-induced contraction; assay type: functional, Cavia porcellus
Cavia porcellus [4] = species on record: Cavia porcellus; assay: Negative ionotropic activity in potassium depolarized guinea pig longitudinal smooth muscle assessed as inhibition of calcium-induced contraction at 10^-5 M; assay type: functional
Cavia porcellus [5] = species on record: Cavia porcellus; assay: Negative ionotropic activity in potassium depolarized guinea pig longitudinal smooth muscle assessed as inhibition of calcium-induced contraction at 10^-6 M; assay type: functional
[6] = Negative chronotropic activity against potassium-induced contraction in guinea pig right atrium assessed as decrease atrial rate at 10^-5 M relative to control; assay type: functional; conditions: Cavia porcellus, Cardiac atrium
How it was run: (§2)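 Spontaneously beating isolated guinea pig right atrium, pretreatment rate 165–190 beats/min. Drugs added cumulatively. Decrease in atrial rate expressed as percent change from control, n = 7–8. […] Control versus treated tested at each concentration by Student's t-test, P < 0.05. Mean ± SEM.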

[7] = test system: Cystic fibrosis transmembrane conductance regulator (Homo sapiens), P13569 [F508del]; assay: Activity at CFTR F508 deletion mutant expressed in forskolin-stimulated FRT cells assessed as maximal increase in iodine influx measured as YFP quenching rate after 24 hrs by fluorescence assay; assay type: cell-based; how it was run: as §1
[8] = Negative chronotropic activity against potassium-induced contraction in guinea pig right atrium assessed as decrease atrial rate; assay type: functional, tissue-based; conditions: Cavia porcellus, Cardiac atrium; how it was run: as §2
Aorta [9] = assay: Vasorelaxant activity in potassium depolarized guinea pig aortic strip assessed as inhibition of calcium-induced contraction at 10^-5 M; assay type: functional; conditions: Cavia porcellus
How it was run: (§3)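 Guinea pig aortic strips depolarized with 80 mM K+, with cumulative drug addition. Relaxation given as mean ± SEM. […] Student's t-test against control, P < 0.05.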

[10] = Negative ionotropic activity against potassium-induced contraction in guinea pig left atrium assessed as […] at 10^-5 M relative to control; assay type: functional; conditions: Cavia porcellus, Cardiac atrium
How it was run: (§4)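 Isolated guinea pig left atrium paced at 1 Hz. Drugs added cumulatively. Negative inotropic effect expressed as percent change from control, n = 5–6. […] Student's t-test against control at each concentration, P < 0.05. Mean ± SEM.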

[11] = Binding affinity to CFTR F508 deletion mutant expressed in forskolin-stimulated FRT cells assessed as increase in iodine influx measured as YFP quenching rate after 24 hrs by fluorescence assay; assay type: cell-based; how it was run: as §1
Cavia porcellus [12] = species on record: Cavia porcellus; assay: Negative ionotropic activity in potassium depolarized guinea pig longitudinal smooth muscle assessed as inhibition of calcium-induced contraction at 5 X 10^-5 M; assay type: functional
[13] = Negative ionotropic activity against potassium-induced contraction in guinea pig left atrium assessed as decrease in developed tension; conditions: Cavia porcellus, Cardiac atrium
Cavia porcellus [14] = species on record: Cavia porcellus; assay: Negative ionotropic activity in potassium depolarized guinea pig longitudinal smooth muscle assessed as inhibition of calcium-induced contraction at 5 X 10^-8 M; assay type: functional
[15] = Bronchodilatory activity in guinea pig trachea assessed as inhibition of carbachol-induced contraction at 10^-5 M; assay type: functional; conditions: Cavia porcellus
Aorta [16] = assay: Vasorelaxant activity in potassium depolarized guinea pig aortic strip assessed as inhibition of calcium-induced contraction at 10^-6 M; assay type: functional; conditions: Cavia porcellus; how it was run: as §3
[17] = Negative chronotropic activity against potassium-induced contraction in guinea pig right atrium assessed as decrease atrial rate at 10^-4 M relative to control; assay type: functional; conditions: Cavia porcellus, Cardiac atrium; how it was run: as §2
[18] = Negative ionotropic activity against potassium-induced contraction in guinea pig left atrium assessed as […] at 10^-4 M relative to control; assay type: functional; conditions: Cavia porcellus, Cardiac atrium; how it was run: as §4
Aorta [19] = assay: Vasorelaxant activity in potassium depolarized guinea pig aortic strip assessed as inhibition of calcium-induced contraction at 10^-4 M; assay type: functional; conditions: Cavia porcellus; how it was run: as §3
[20] = Ratio EC50 for negative chronotropic activity against potassium-induced contraction in guinea pig right atrium to EC50 for negative […] activity against potassium-induced contraction in guinea pig left atrium; assay type: functional, Cavia porcellus, Cardiac atrium
[21] = Ratio EC50 for nifedipine to compound for negative […] activity against potassium-induced contraction in left atrium of guinea pig; assay type: functional, Cavia porcellus, Cardiac atrium
[22] = Negative ionotropic activity against potassium-induced contraction in guinea pig left atrium assessed as […] at 10^-6 M relative to control; assay type: functional; conditions: Cavia porcellus, Cardiac atrium; how it was run: as §4
Cavia porcellus [23] = species on record: Cavia porcellus; assay: Negative ionotropic activity in potassium depolarized guinea pig longitudinal smooth muscle assessed as inhibition of calcium-induced contraction at 5 X 10^-7 M; assay type: functional
[24] = Bronchodilatory activity in guinea pig trachea assessed as inhibition of carbachol-induced contraction at 10^-4 M; assay type: functional; conditions: Cavia porcellus
[25] = Bronchodilatory activity in guinea pig trachea assessed as inhibition of carbachol-induced contraction; assay type: functional, tissue-based, Cavia porcellus

| SMILES | Activity [1] | Activity [2] | IC50 [3] | Emax [7] | Kd [11] | other results |
| --- | --- | --- | --- | --- | --- | --- |
| COC(=O)C1=C(C)NC(C)=C(C(=O)OC)C1c1c(-c2cc(OC)ccc2OC)nc2sc(C)cn12 | inactive | inactive | 4890 nM | – | – | inhibition (Cavia porcellus [4]): 74% |
| CCOC(=O)C1=C(C)NC(C)=C(C(=O)OCC)C1c1c(-c2ccccc2)nc2sc(C)cn12 | – | inactive | 250 nM | 60 ms-1 | 14800 nM | inhibition (Cavia porcellus [5]): 83%; inhibition at 10 µM [6]: 84%; EC50 [8]: 7150 nM; inhibition at 10 µM (Aorta [9]): 5%; inhibition at 10 µM [10]: 44% |
| COC(=O)C1=C(C)NC(C)=C(C(=O)OC)C1c1c(-c2cc(OC)ccc2OC)nc2sc(Cl)cn12 | inactive | inactive | 1140 nM | – | – | inhibition (Cavia porcellus [12]): 91% |
| C=CCOC(=O)C1=C(C)NC(C)=C(C(=O)OCC=C)C1c1c(-c2ccc(OC(F)(F)F)cc2)nc2sccn12 | – | inactive | 5.3 nM | 60 ms-1 | 4800 nM | EC50 [13]: 730 nM; inhibition (Cavia porcellus [14]): 90%; inhibition at 10 µM [15]: 38%; EC50 [8]: 1970 nM; inhibition at 1 µM (Aorta [16]): 31%; inhibition at 100 µM [17]: 77%; inhibition at 100 µM [18]: 88% |
| COC(=O)C1=C(C)NC(C)=C(C(=O)OC)C1c1c(C)nc2sc(C)cn12 | inactive | inactive | 8830 nM | – | – | inhibition at 10 µM [15]: 27%; inhibition (Cavia porcellus [4]): 70% |
| COC(=O)C1=C(C)NC(C)=C(C(=O)OC)C1c1c(-c2cc(OC)c(OC)c(OC)c2)nc2sc(Cl)cn12 | inactive | inactive | – | – | – | – |
| COC(=O)C1=C(C)NC(C)=C(C(=O)OC)C1c1c(-c2ccccc2)nc2n1CCS2 | inactive | inactive | 260 nM | – | – | inhibition at 100 µM (Aorta [19]): 46%; EC50 [13]: 390 nM; inhibition (Cavia porcellus [5]): 80%; EC50 [8]: 8630 nM; Ratio EC50 [20]: 22; inhibition at 100 µM [17]: 90%; inhibition at 100 µM [18]: 78% |
| CCc1cn2c(C3C(C(=O)OC)=C(C)NC(C)=C3C(=O)OC)c(-c3cc(OC)ccc3OC)nc2s1 | inactive | inactive | 2160 nM | – | – | inhibition (Cavia porcellus [4]): 92% |
| COC(=O)C1=C(C)NC(C)=C(C(=O)OC)C1c1c(C)nc2sc(Cl)cn12 | – | inactive | 550 nM | 60 ms-1 | 42900 nM | Ratio EC50 [21]: 2.6 |
| CCOC(=O)C1=C(C)NC(C)=C(C(=O)OCC)C1c1c(-c2ccc(Cl)c(Cl)c2Cl)nc2sccn12 | – | inactive | 38 nM | 46 ms-1 | 3200 nM | inhibition at 100 µM (Aorta [19]): 17%; EC50 [13]: 430 nM; inhibition (Cavia porcellus [5]): 77%; inhibition at 1 µM [22]: 90%; inhibition at 10 µM [6]: 92%; inhibition at 10 µM [15]: 40%; EC50 [8]: 610 nM |
| COC(=O)C1=C(C)NC(C)=C(C(=O)OC)C1c1c(-c2ccccc2OC)nc2sccn12 | inactive | inactive | 860 nM | – | – | – |
| COC(=O)C1=C(C)NC(C)=C(C(=O)OC)C1c1c(Cl)nc2sc(C)c(C)n12 | – | inactive | 320 nM | 60 ms-1 | 10900 nM | inhibition (Cavia porcellus [5]): 78% |
| COC(=O)C1=C(C)NC(C)=C(C(=O)OC)C1c1c(-c2cc(OC)c([N+](=O)[O-])cc2OC)nc2sc(Cl)cn12 | inactive | inactive | 74 nM | – | – | inhibition (Cavia porcellus [23]): 92%; inhibition at 100 µM [24]: 35% |
| COC(=O)C1=C(C)NC(C)=C(C(=O)OC)C1c1c(-c2cccc(OC(F)(F)F)c2)nc2sccn12 | – | inactive | 18 nM | 64 ms-1 | 1400 nM | IC50 [25]: 58 nM; inhibition (Cavia porcellus [14]): 76% |
